Experimental data taken from ChEMBL document CHEMBL1828531, “Pyrazol-3-propanoic acid derivatives as novel inhibitors of leukotriene biosynthesis in human neutrophils” (Eur J Med Chem, 2011).

Columns and labels:
[1] = biological target: T1, Polyunsaturated fatty acid lipoxygenase ALOX12 (Homo sapiens, UniProt P18054); test: Inhibition of 12-Lipoxygenase-mediated 12-HETE in human neutrophil after 15 mins by HPLC analysis
T1 sequence (P18054 whole entry): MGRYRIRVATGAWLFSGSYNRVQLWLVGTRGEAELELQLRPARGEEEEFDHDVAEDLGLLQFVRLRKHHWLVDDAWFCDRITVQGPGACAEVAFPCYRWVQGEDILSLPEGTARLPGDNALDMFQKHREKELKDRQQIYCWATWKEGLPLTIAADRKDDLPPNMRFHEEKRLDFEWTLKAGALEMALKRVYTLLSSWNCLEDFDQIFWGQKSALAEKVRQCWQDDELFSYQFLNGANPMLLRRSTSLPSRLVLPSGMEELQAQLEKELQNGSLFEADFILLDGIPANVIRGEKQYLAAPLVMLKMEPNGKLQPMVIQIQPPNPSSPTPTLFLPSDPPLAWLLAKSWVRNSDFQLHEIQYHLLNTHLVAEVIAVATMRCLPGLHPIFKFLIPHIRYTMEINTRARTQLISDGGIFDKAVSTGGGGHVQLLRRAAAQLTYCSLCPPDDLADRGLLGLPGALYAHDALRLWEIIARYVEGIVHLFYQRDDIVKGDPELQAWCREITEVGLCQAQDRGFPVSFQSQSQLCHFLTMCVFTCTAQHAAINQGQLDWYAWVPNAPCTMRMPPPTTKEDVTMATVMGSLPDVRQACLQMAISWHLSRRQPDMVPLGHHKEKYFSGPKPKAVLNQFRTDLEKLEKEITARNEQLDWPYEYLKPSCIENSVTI
Summary of the method: (§1)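 Freshly isolated human blood neutrophils, 5 × 10^6/mL in PBS pH 7.4 with 1 mg/mL glucose and 1 mM CaCl2, preincubated with compound 15 min at RT. Stimulated with 2.5 µM A23187 plus 20 µM AA for 10 min at 37 °C. Stopped with methanol/HCl, PGB1 internal standard. 12-HETE or 15-HETE measured by HPLC. Residual activity tested at 30 µM.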

A549 = test: Inhibition of mPGES1-mediated PGE2 production in IL1-beta stimulated human A549 cells assessed as residual activity at 10 uM after 15 mins; format: cell-based
Summary of the method: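 Microsomes from IL-1β (1 ng/ml, 72 h) stimulated A549 cells, diluted in 0.1 M potassium phosphate pH 7.4 with 2.5 mM glutathione. Compound or 1% DMSO added, 15 min at 4 °C. Started with 20 µM PGH2 (final), 1 min at 4 °C. Stopped with FeCl2/citric acid containing 11β-PGE2 internal standard. PGE2 by RP-C18 solid-phase extraction and peak integration.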

[2] = biological target: T2, Polyunsaturated fatty acid 5-lipoxygenase (Homo sapiens, UniProt P09917); test: Inhibition of recombinant human 5-Lipoxygenase expressed in Escherichia coli lysate after 10 mins by HPLC analysis
T2 sequence (P09917 whole entry): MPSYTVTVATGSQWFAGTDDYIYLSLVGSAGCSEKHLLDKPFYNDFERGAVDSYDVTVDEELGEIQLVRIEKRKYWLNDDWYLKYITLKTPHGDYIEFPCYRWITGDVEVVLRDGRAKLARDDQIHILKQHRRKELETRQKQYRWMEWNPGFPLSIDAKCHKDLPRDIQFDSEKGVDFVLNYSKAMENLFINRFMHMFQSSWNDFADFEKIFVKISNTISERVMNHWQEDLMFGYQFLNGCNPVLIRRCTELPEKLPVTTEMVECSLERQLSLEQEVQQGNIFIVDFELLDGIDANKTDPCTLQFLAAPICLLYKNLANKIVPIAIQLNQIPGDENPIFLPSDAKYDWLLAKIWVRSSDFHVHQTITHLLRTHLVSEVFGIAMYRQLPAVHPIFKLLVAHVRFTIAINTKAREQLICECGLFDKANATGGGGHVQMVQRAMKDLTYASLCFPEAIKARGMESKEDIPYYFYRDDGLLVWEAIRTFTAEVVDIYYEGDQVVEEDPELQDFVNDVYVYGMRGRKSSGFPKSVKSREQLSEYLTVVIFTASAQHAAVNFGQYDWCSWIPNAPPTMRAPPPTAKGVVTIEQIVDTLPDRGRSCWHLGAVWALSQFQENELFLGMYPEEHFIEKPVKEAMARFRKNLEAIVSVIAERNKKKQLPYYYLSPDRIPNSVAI
Summary of the method: (§2)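 Human 5-LO expressed at 30 °C in E. coli MV1190 (pT3-5LO); lysate 40,000 g supernatant in PBS pH 7.4 with 1 mM EDTA. Preincubated with compound 10 min at 4 °C, warmed 30 s at 37 °C. Started with 2 mM CaCl2 plus 20 µM AA, 10 min at 37 °C. Methanol stop, HPLC. Residual % versus 0.3% DMSO vehicle, n = 3–5.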

[3] = biological target: T3, Polyunsaturated fatty acid 5-lipoxygenase (Homo sapiens) (UniProt P09917); test: Inhibition of recombinant human 5-Lipoxygenase expressed in Escherichia coli lysate assessed as residual activity at 10 uM after 10 mins by HPLC analysis; summary of the method: as §2
T3 sequence (whole entry): T2 sequence (P09917 whole entry)

[4] = biological target: T4, Polyunsaturated fatty acid lipoxygenase ALOX12 (Homo sapiens) (UniProt P18054); test: Inhibition of 12-Lipoxygenase-mediated 12-HETE in human neutrophil assessed as residual activity at 30 uM after 15 mins by HPLC analysis; summary of the method: as §1
T4 sequence (whole entry): T1 sequence (P18054 whole entry)

[5] = biological target: Prostaglandin G/H synthase 1 (Homo sapiens, UniProt P23219); test: Inhibition of COX1-mediated 12-HHT production in human platelet after 5 mins by HPLC analysis
Prostaglandin G/H synthase 1, sequence (P23219 whole entry): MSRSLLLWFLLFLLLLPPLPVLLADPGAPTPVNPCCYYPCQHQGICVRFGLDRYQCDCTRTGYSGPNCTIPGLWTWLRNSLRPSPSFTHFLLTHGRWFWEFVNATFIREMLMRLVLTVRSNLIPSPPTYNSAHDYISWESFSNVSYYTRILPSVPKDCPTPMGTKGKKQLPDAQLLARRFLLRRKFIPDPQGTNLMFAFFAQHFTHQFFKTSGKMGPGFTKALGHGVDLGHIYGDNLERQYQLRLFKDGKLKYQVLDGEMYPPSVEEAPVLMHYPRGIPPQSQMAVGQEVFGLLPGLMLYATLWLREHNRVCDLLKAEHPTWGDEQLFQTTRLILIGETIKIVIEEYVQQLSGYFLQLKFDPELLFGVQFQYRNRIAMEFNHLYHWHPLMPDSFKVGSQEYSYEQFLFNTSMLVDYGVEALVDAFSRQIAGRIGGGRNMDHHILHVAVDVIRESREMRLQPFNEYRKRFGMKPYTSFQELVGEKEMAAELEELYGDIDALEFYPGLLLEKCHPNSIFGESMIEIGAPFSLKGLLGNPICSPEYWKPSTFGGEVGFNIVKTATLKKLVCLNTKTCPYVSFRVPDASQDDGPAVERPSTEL
Summary of the method: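 Washed human platelets, 10^8/mL in PBS with 1 mM CaCl2, preincubated with compound 4 min at 4 °C then 1 min at 37 °C. 5 µM AA added for 5 min at 37 °C. Methanol/HCl stop, PGB1 added, 12-HHT by HPLC. Residual activity at 10 µM. IC50 by interpolation from 4–5 concentrations.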

Row | IC50 [1] [µM] | IC50 [2] [µM] | Activity [3] [%] | Activity [4] [%] | IC50 [5] [nM] | SMILES | Activity (A549) [%]
1 | > 10 | > 10 | 72.6 | 90.4 | > 10000 | CCOC(=O)C1CCN(C(=O)CCc2cc(-c3ccc(C(F)(F)F)cc3)n(-c3ccc(Cl)nn3)n2)CC1 | 103
2 | > 10 | > 10 | 95.3 | 67.2 | 300 | Cc1ccc(-c2cc(CCC(=O)Oc3ccc(C(C)C)cc3)nn2-c2ccccc2)cc1 | 108
3 | > 10 | > 10 | 102 | 98 | > 10000 | CCOC(=O)C1CCN(C(=O)CCc2cc(-c3ccc(C)cc3)n(-c3ccccc3)n2)CC1 | 82.6
4 | > 10 | > 10 | 79.6 | 67.8 | 14 | Cc1ccc(-c2cc(CCC(=O)Oc3ccc(C(C)C)cc3)nn2-c2ccc3ccccc3n2)cc1 | 88
5 | > 10 | > 10 | 51.5 | 111 | 41 | Cc1ccc(-c2cc(CCC(=O)N3CCN(Cc4ccc(C(C)(C)C)cc4)CC3)nn2-c2ccc3ccccc3n2)cc1 | 75
6 | > 10 | > 10 | 92.7 | 77.1 | > 10000 | Cc1ccc(-c2cc(CCC(=O)Oc3ccc(C(C)C)cc3)nn2-c2ccc(Cl)nn2)cc1 | 91.4
7 | > 10 | > 10 | 85.6 | 118 | 2500 | Cc1ccc(-c2cc(CCC(=O)N3CCN(Cc4ccc(C(C)(C)C)cc4)CC3)nn2-c2ccccc2)cc1 | 84.6
8 | > 10 | > 10 | 69.9 | 91.9 | 900 | CCOC(=O)C1CCN(C(=O)CCc2cc(-c3ccc(C)cc3)n(-c3ccc4ccccc4n3)n2)CC1 | 84
9 | > 10 | > 10 | 55.3 | 103 | > 10000 | CC(C)(C)c1ccc(CN2CCN(C(=O)CCc3cc(-c4ccc(F)cc4)n(-c4ccc(Cl)nn4)n3)CC2)cc1 | 75.6
